Results: ChEMBL document CHEMBL1140339, “Spiro and dispiro-1,2,4-trioxolanes as antimalarial peroxides: charting a workable structure-activity relationship using simple prototypes” (J Med Chem, 2005)
In brackets after ≈: the same amount, converted by molar mass.

Columns and labels:
Plasmodium falciparum [1] = assay: In vitro inhibition of chloroquine-sensitive Plasmodium falciparum NF54; format: functional, organism-based
Mus musculus [2] = assay: Antimalarial activity (100 mg/kg, subcutaneously) given 1 day post infection of mice (Mus musculus) with Plasmodium berghei is its ability to reduce parasitemia on day 3 post infection; format: functional
Method in brief: (§1)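 P. berghei-infected MORO mice, groups of three, treated 1 day postinfection with a single dose (100 or 10 mg/kg, po or sc) dissolved or suspended in 3% ethanol/7% Tween-80. Activity is percent reduction in parasitemia on day 3 postinfection versus untreated controls. Survival time is compared with an untreated control group. Individual measurements generally differed by less than 10%.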

Plasmodium falciparum [3] = assay: In vitro inhibition of chloroquine-resistant Plasmodium falciparum K1; format: functional, organism-based
Mus musculus [4] = assay: Antimalarial activity (100 mg/kg, peroral) given 1 day post infection of mice (Mus musculus) with Plasmodium berghei is its ability to reduce parasitaemia on day 3 post infection; format: functional; method in brief: as §1
Mus musculus [5] = assay: Survival of mice to 30-day postinfection with Plasmodium berghei upon 100 mg/kg peroral dose was determined; format: functional; settings: route oral; method in brief: as §1
Mus musculus [6] = assay: Survival of mice to 30-day postinfection with Plasmodium berghei upon 100 mg/kg upon subcutaneous dose was determined; format: functional; method in brief: as §1
Mus musculus [7] = assay: Survival of mice to 30-day postinfection with Plasmodium berghei upon 10 mg/kg peroral dose was determined; format: functional; settings: route oral; method in brief: as §1
Mus musculus [8] = assay: Antimalarial activity (10 mg/kg, subcutaneously) given 1 day post infection of mice (Mus musculus) with Plasmodium berghei is its ability to reduce parasitemia on day 3 post infection; format: functional; method in brief: as §1
Plasmodium falciparum [9] = assay: Antiparasitic effect against Plasmodium berghei infected mice (Mus musculus) after 100 mg/kg peroral (T/A Tween-80) dose after 3 days; format: functional, organism-based; parameters: dose 100 mg/kg, route oral; method in brief: as §1
Plasmodium falciparum [10] = assay: Anti-parasitic effect against Plasmodium berghei in mice (Mus musculus) after 4 days at 100 mg/kg/day (T/A Tween 80) peroral dose in Peters suppressive assay; format: functional, organism-based; parameters: route oral
[11] = Volume distribution after intravenous administration of 30 mg/kg; format: ADME, organism-based, Mus musculus; parameters: dose 30 mg/kg, route intravenous; settings: in vivo
Method in brief: (§2)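 Conscious, free-moving rats (n = 3 per group) were jugular- and carotid-cannulated the day before dosing under isoflurane, then fasted overnight. The iv dose was a 5 min jugular infusion in aqueous 0.1 M Captisol (10, 20 or 30 mg/kg). The oral dose was given by gavage as a suspension in 0.5% CMC/0.4% polysorbate 80/0.5% benzyl alcohol/0.9% NaCl (30, 50 or 80 mg/kg). Carotid blood was sampled over 7 h and plasma was obtained by centrifugation.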

[12] = Plasma half life period after intravenous administration ( 30 mg/kg ); format: ADME, organism-based, Mus musculus; parameters: dose 30 mg/kg, route intravenous; method in brief: as §2
[13] = Plasma clearance after intravenous administration of 30 mg/kg; format: ADME, organism-based, Mus musculus; parameters: dose 30 mg/kg, route intravenous; method in brief: as §2
Plasmodium falciparum [14] = assay: Antiparasitic effect against Plasmodium berghei infected mice (Mus musculus) after 100 mg/kg peroral (SSV) dose after 3 days; format: functional; settings: route oral
Mus musculus [15] = assay: Survival of mice to 30-day postinfection with Plasmodium berghei upon 10 mg/kg upon subcutaneous dose was determined; format: functional; method in brief: as §1
[16] = Bioavailability obtained after oral administration of 80 mg/kg; format: ADME, organism-based, Mus musculus; settings: in vivo; method in brief: as §2
Mus musculus [17] = assay: Antimalarial activity (10 mg/kg, peroral) given 1 day post infection of mice (Mus musculus) with Plasmodium berghei is its ability to reduce parasitaemia on day 3 post infection; format: functional; method in brief: as §1
[18] = Plasma half life period after intravenous administration ( 10 mg/kg ); settings: rat
[19] = Oral bioavailability (dose 50 mg/kg); settings: rat, in vivo
Mus musculus [20] = assay: Effective dose required to reduce the parasitemia in mice when compound administered with Tween-80 after 3 day postinfection; format: functional
[21] = Volume distribution after intravenous administration of 10 mg/kg; settings: rat, in vivo
[22] = Plasma clearance after intravenous administration of 10 mg/kg; settings: rat
Mus musculus [23] = species: Mus musculus; assay: Effective dose required to reduce the parasitemia in mice by suppressive test after 4 day postinfection; format: functional
Method in brief: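 Peters 4-day suppressive test in P. berghei-infected mice with multiple daily oral doses. ED50/ED90 are given in (mg/kg)/day.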

[24] = Volume distribution after intravenous administration of 20 mg/kg; settings: rat, in vivo
Mus musculus [25] = assay: Survival of mice to 30-day postinfection with Plasmodium berghei upon 10 mg/kg upon peroral dose was determined; format: functional; settings: route oral; method in brief: as §1
[26] = Plasma half life period after intravenous administration ( 20 mg/kg); settings: rat, in vivo
Mus musculus [27] = assay: Effective dose required to reduce the parasitemia in mice when compound administered with SSV after 3 day postinfection; format: functional
[28] = Bioavailability obtained after oral administration of 30 mg/kg (n=1); format: ADME, organism-based, Mus musculus; settings: in vivo; method in brief: as §2
[29] = Plasma half life period after intravenous administration ( 20 mg/kg ); settings: rat
[30] = Plasma clearance after intravenous administration of 20 mg/kg; settings: rat

| Structure (SMILES) | IC50 (Plasmodium falciparum [1]) [µg/mL] | Reduction (Mus musculus [2]) [%] | IC50 (Plasmodium falciparum [3]) [µg/mL] | Reduction (Mus musculus [4]) [%] | Survival (Mus musculus [5]) [days] | Survival (Mus musculus [6]) [days] | Survival (Mus musculus [7]) [days] | Reduction (Mus musculus [8]) [%] | Survival (Mus musculus [15]) [days] | Reduction (Mus musculus [17]) [%] | other results |
| --- | --- | --- | --- | --- | --- | --- | --- | --- | --- | --- | --- |
| C1C2CC3CC1CC(C2)C31OOC2(O1)C1CC3CC(C1)CC2C3 (centres undefined) | 0.779 (≈ 2.46 µM) | 0 | 0.95 (≈ 3 µM) | 0 | 5.3 | 5.3 |  |  |  |  |  |
| C1CCC2(CC1)OOC1(CCCCC1)O2 | 0.504 (≈ 2.37 µM) | 0 | 0.1 (≈ 0.471 µM) | 0 | 5.3 | 5.3 |  |  |  |  |  |
| CC1(C)COC2(CCC3(CC2)OOC2(O3)C3CC4CC(C3)CC2C4)OC1 (centres undefined) |  |  |  |  |  |  | 11.4 | >99.99 | 18 |  | EC50 (Plasmodium falciparum [9]): 1.5 (mg/kg)/day; EC50 (Plasmodium falciparum [10]): 1.8 (mg/kg)/day; Vd [11]: 18 L/kg; half-life [12]: 2.58 h; clearance [13]: 83 mL/min/kg; EC90 (Plasmodium falciparum [14]): 6.2 (mg/kg)/day; bioavailability [16]: 0.73% |
| CCOC(=O)N1CCC2(CC1)OOC1(O2)C2CC3CC(C2)CC1C3 (centres undefined) | 0.00057 (≈ 0.00169 µM) |  | 0.00029 (≈ 0.000859 µM) |  |  |  | 7.7 | 99.9 | 8.9 | 99.5 | half-life [18]: 5.73 h; bioavailability [19]: 1.5%; ED90 (Mus musculus [20]): 5.5 (mg/kg)/day; Vd [21]: 23 L/kg; clearance [22]: 47 mL/min/kg; ED90 (Mus musculus [23]): 2 (mg/kg)/day |
| O=C1CCC2(CC1)OOC1(CCCCC1)O2 | 0.039 (≈ 0.172 µM) | 0 | 0.015 (≈ 0.0663 µM) | 0 | 5 | 5 |  |  |  |  |  |
| C1CCC2(CC1)COC1(O2)C2CC3CC(C2)CC1C3 (centres undefined) | > 1 | 0 | > 1 | 0 | 5.6 | 5.6 |  |  |  |  |  |
| O=C1CCC2(CC1)OOC1(O2)C2CC3CC(C2)CC1C3 (centres undefined) | 0.00073 (≈ 0.00262 µM) | >99.99 | 0.00048 (≈ 0.00172 µM) | >99.99 | 10.7 | 30 |  | 99.7 | 8.6 | 94 | Vd [24]: 12 L/kg; Survival (Mus musculus [25]): 7.1 days; ED50 (Mus musculus [20]): 3.5 (mg/kg)/day; ED90 (Mus musculus [20]): 7 (mg/kg)/day; T1/2 [26]: 1.95 h; ED50 (Mus musculus [27]): 8.7 (mg/kg)/day; ED90 (Mus musculus [27]): 12 (mg/kg)/day; ED50 (Mus musculus [23]): 1.5 (mg/kg)/day; ED90 (Mus musculus [23]): 6.1 (mg/kg)/day |
| c1ccc(C2CCC3(CC2)OOC2(O3)C3CC4CC(C3)CC2C4)cc1 (centres undefined) |  |  |  |  |  |  | 12.6 | 99.92 | 17.1 |  | half-life [18]: 1.62 h; bioavailability [28]: 9.5%; ED90 (Mus musculus [20]): 3.2 (mg/kg)/day; ED90 (Mus musculus [27]): 5.7 (mg/kg)/day; Vd [21]: 5 L/kg; clearance [22]: 33 mL/min/kg; ED90 (Mus musculus [23]): 2.6 (mg/kg)/day |
| C1CC2(CCO1)OOC1(O2)C2CC3CC(C2)CC1C3 (centres undefined) |  |  |  |  |  | 7.7 | 6 | 99.6 |  | 35 |  |
| C1CCCCCC2(CCCCC1)OOC1(O2)C2CC3CC(C2)CC1C3 (centres undefined) |  |  |  |  |  | 7 | 7.4 | 90 |  |  |  |
| C1CCC2(CC1)OCC1(O2)C2CC3CC(C2)CC1C3 (centres undefined) | > 1 | 0 | > 1 | 0 | 5.8 | 5.6 |  |  |  |  |  |
| c1ccc(C2CCC3(CC2)OOC2(O3)C3CCCC2CCC3)cc1 (centres undefined) | > 0.1 |  | > 0.1 |  |  |  | 5 | 0 | 5 | 0 |  |
| C1CCC2(CC1)OOC1(O2)C2CC3CC(C2)CC1C3 (centres undefined) |  | >99.99 |  | >99.99 | 14.3 | 28 |  | >99.99 |  | 94 | Survival (Mus musculus [25]): 7.2 days |
| CO[C@H]1O[C@@H]2O[C@@]3(C)CC[C@H]4[C@H](C)CC[C@@H]([C@H]1C)[C@@]24OO3 |  | >99.99 |  | 99.95 | 14.7 | 14.7 |  | 99.78 |  | 98 | half-life [18]: 0.867 h; bioavailability [19]: 1.4%; ED50 (Mus musculus [20]): 2 (mg/kg)/day; ED90 (Mus musculus [20]): 4.3 (mg/kg)/day; ED50 (Mus musculus [27]): 2.7 (mg/kg)/day; ED90 (Mus musculus [27]): 6.2 (mg/kg)/day; Vd [21]: 8 L/kg; clearance [22]: 114 mL/min/kg; ED50 (Mus musculus [23]): 3.1 (mg/kg)/day |
| C[C@@H]1CC[C@H]2[C@@H](C)C(=O)O[C@@H]3O[C@@]4(C)CC[C@@H]1[C@]32OO4 [ARTEMISININ] |  | >99.99 | 0.0016 (≈ 0.00567 µM) | 98 |  | 14 |  |  |  |  |  |
| C[C@H]1[C@@H](O)O[C@@H]2O[C@@]3(C)CC[C@H]4[C@H](C)CC[C@@H]1[C@@]24OO3 [ARTENIMOL] |  |  |  |  |  |  |  |  |  |  | Vd ([24]; read-out: Vd): 3 L/kg; half-life [29]: 0.433 h; clearance [30]: 72 mL/min/kg |
| C[C@H]1[C@H](OC(=O)CCC(=O)O)O[C@@H]2O[C@@]3(C)CC[C@H]4[C@H](C)CC[C@@H]1[C@@]24OO3 [ARTESUNATE] |  |  |  |  |  |  | 6.8 | 65 | 6.8 | 65 | ED50 (Mus musculus [20]): 5 (mg/kg)/day; ED90 (Mus musculus [20]): 13 (mg/kg)/day; ED50 (Mus musculus [27]): 5.9 (mg/kg)/day; ED90 (Mus musculus [27]): 21 (mg/kg)/day; ED50 (Mus musculus [23]): 2.4 (mg/kg)/day; ED90 (Mus musculus [23]): 13 (mg/kg)/day |
| CCN(CC)CCCC(C)Nc1ccnc2cc(Cl)ccc12 (centres undefined) [CHLOROQUINE] |  |  |  |  |  |  |  |  |  |  | ED50 (Mus musculus [27]): 1.9 (mg/kg)/day; ED90 (Mus musculus [27]): 4.2 (mg/kg)/day |
